Hits are enriched below; roughly 2.5% of the tested compounds scored in any of these assays.
GRK2 inh: human GRK2 inhibition via aptamer displacement; AID 488847; bead flow cytometry, FAM-aptamer displacement from GRK2; 0.59% of 330,000 active; P25098; inhibition of aptamer binding, % at 10 µM;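 active means inhibition of aptamer binding above 40%, roughly 3 SD of noise, on plates passing a quality check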;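 further: median bead fluorescence of bound FAM aptamer so fluorescent compounds give negative values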
ABHD5 PLIN5 PPI: inhibitors of human ABHD5-perilipin-5 interaction; Split G. princeps luciferase complementation, luminescence, 4 h; 0.78% of 360,000 active; AID 602281; Q00G26+Q8WTS1; inhibition, % at 4 µM;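 active means inhibition above the mean inhibition across every tested compound plus 3 SD, cut at about 22% in these data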
NadD inh: NadD (S. aureus) enzyme inhibition; purified NadD enzyme, colorimetric absorbance read-out; AID 602399; inhibition, % at 20 µM; 0.78% of 360,000 active; in the data active means inhibition above about 26%
SENP1 inh: inhibitors of human SENP1 SUMO protease catalytic domain; recombinant SENP1 catalytic domain, CyPet-SUMO1-YPet FRET cleavage; 0.21% of 360,000 active; inhibition, % at 10 µM; AID 624204; Q9P0U3;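 active means inhibition at least 30% at 10 µM, raw YFP signal under a set limit, fluorescence ratio 0.5 to 1.5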
Target sequence (Q9P0U3 419-644 limits assumed): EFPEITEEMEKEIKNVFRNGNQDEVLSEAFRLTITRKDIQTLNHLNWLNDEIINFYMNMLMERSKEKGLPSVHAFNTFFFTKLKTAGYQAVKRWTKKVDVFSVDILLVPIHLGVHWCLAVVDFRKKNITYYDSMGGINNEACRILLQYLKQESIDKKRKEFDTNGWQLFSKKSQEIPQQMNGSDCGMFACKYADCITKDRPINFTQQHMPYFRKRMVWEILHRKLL
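Test system: recombinant human SENP1 catalytic domain, His6-tagged / Medium: pH 8 Tris buffer with EDTA, NaCl, BME, BSA, NP40, catalase / Also added: SUMO1 FRET substrate flanked by Cypet and Ypet, 25 nM / Times: 50 min reaction at room temperature / Signal: FRET, CFP and YFP emission / Control set: no-enzyme low control and enzyme-plus-DMSO high control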
Beta2AR agonist: activates human beta-2 adrenergic receptor causing internalization; response, % (concentration not given with the values); Am2.2-beta2AR cells, FAP receptor internalization, flow cytometry; P07550; AID 504454; 0.43% of 340,000 active;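 active means response above a set limit, near 3 SD of response in nonfluorescent compounds, cut at about 42% in these data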
ABHD5-PLIN5 conf: ABHD5-PLIN5 interaction inhibition, confirmed; shares compounds with ABHD5 PLIN5 PPI; biochemical ABHD5-PLIN5 interaction, luminescence; inhibition, % at 4 µM; 67% of 2,200 active; AID 651612; in the data active means inhibition above about 23%
HNF4 counter: active in HNF4 split-luciferase counter-screen for ABHD5-PLIN5 inhibitors. shares compounds with ABHD5 PLIN5 PPI. HNF4 dimerization, luminescence, biochemical. inhibition, % at 4 µM. 77% of 2,200 active. AID 651674;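 active means mean inhibition across replicate wells exceeding the computed hit threshold, cut at about 13% in these data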;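 further: light from luciferase halves that rejoin when HNF4 fusion proteins dimerize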
Target sequence (P41235 whole entry, looked up, the tested form may be a part): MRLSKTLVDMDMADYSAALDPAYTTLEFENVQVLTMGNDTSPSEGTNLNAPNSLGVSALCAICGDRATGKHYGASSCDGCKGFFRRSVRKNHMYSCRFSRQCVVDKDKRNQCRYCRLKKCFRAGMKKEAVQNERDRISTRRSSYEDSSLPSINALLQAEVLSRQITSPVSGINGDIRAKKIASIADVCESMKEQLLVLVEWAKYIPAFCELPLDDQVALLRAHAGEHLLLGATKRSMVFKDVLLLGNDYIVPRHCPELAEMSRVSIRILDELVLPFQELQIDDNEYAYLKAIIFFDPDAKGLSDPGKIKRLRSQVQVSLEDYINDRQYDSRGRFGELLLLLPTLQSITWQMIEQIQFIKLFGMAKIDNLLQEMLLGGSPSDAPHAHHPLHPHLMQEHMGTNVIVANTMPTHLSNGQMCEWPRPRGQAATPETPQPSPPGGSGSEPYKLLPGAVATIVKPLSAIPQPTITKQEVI
A number is an active result; i = inactive; nt = no result shown.

SMILES | GRK2 inh | ABHD5 PLIN5 PPI | NadD inh | SENP1 inh | Beta2AR agonist | ABHD5-PLIN5 conf | HNF4 counter
O=C(C1CC1)N1N=C(c2ccccc2)CC1(O)C(F)(F)C(F)(F)F (stereo not drawn) | i | i | i | i | i | nt | nt
CC(=O)Oc1c(Cl)cc(N(C(C)=O)S(=O)(=O)c2ccccc2)c2ccccc12 | i | 58 | i | i | i | 49 | 15
CCN(CC)c1ccc(/C=C2/SC(=O)N(C(C)C)C2=O)o1 | nt | 93 | i | i | i | 73 | 109
O=C(NC1CC1)C1CC(=O)N(c2cccc(Cl)c2)C1 (stereo not drawn) | i | i | i | i | i | nt | nt
CN1C2C=CC(=O)C1C1C(=O)N(c3ccccc3)C(=O)C12 (stereo not drawn) | nt | 44 | i | i | nt | 42 | 44
Cc1ccc(NS(=O)(=O)c2ccc(N3CCN(c4ccc(O)cc4)CC3)c([N+](=O)[O-])c2)c(C)c1 | i | 35.2 | i | i | i | i | i
CCOC(=O)C1=CNS(=O)(=O)NC1c1ccc(C(F)(F)F)cc1 (stereo not drawn) | i | i | i | i | i | nt | nt
Cc1ccc(S(=O)(=O)NC2CCCCC2)cc1C(=O)N1CCC(C(N)=O)CC1 | i | 36 | i | i | i | i | i
CC(C)[C@H](NC(=O)OC(C)(C)C)c1nnc(S(=O)(=O)Cc2c(F)cccc2Cl)o1 | i | 71.4 | i | i | i | 84.6 | 108.0
COc1cc(C(=O)Nc2nnc(CC(=O)NCc3ccccc3)s2)cc(OC)c1OC | i | i | i | i | i | nt | nt
CCc1cc(C(c2ccc(OC)c(OC)c2)N2CCOCC2)c(NC(=O)c2ccccc2)s1 (stereo not drawn) | i | 33 | i | i | i | 99 | 86
CC(NC(=O)COC(=O)C1CCC1)c1ccccc1 (stereo not drawn) | i | 23 | i | i | i | i | i
CCN1c2ccccc2NC2N=C(OC)C(c3ccccc3)C21 (stereo not drawn) | i | 47.9 | i | i | i | i | 12.8
COC1=CC(=O)C=C(OC)C1=O | nt | 78.7 | i | i | 53.0 | 87.9 | 105.0
CSc1ccccc1NC(=O)CN(C)C(=O)COc1cccc2cccnc12 | i | i | i | i | i | nt | nt
CCCCn1nnnc1C1(C)CCC(=O)N1CCCn1ccnc1 (stereo not drawn) | nt | 58.6 | i | i | nt | 46.5 | 46.0
CC(=O)OCC1=C(C(=O)O)N2C(=O)C(NC(=O)c3ccc(F)cc3)C2SC1 (stereo not drawn) | i | 30 | i | i | i | i | 28
COc1cc2cc(C)c(Br)c(OC)c2cc1OC | nt | i | i | i | i | nt | nt
COc1ccc(CCNC(=S)NNC(=O)c2c(Br)c(C)nn2C)cc1OC | i | i | i | i | i | nt | nt
NC(=O)c1c(NC(=O)Cn2nc(C(=O)O)c3ccccc3c2=O)sc2c1CCC2 | i | i | i | i | i | nt | nt
O=C(Oc1ccc(Br)cc1C(=O)/C=C/c1ccccc1F)c1ccco1 | i | 73.0 | i | i | 57.6 | 99.3 | 93.1
O=C(Cn1nc(CNc2ccc(Cl)cc2)[n+]2c1CCCCC2)c1ccccc1 | i | 25 | i | i | i | i | i
CCCCCCCCCCCCN1[C@@H](CC(=O)O)c2cc(C(F)(F)F)ccc2S1(=O)=O | i | i | i | i | i | nt | nt
CN1/C(=C/C=C/c2n(C)c3cc([N+](=O)[O-])c([N+](=O)[O-])cc3[n+]2C)C(C)(C)c2ccccc21 | nt | 34 | i | i | nt | 35 | 56
COc1cccc(NC(=O)CN2C(=O)NC3(CCCc4ccccc43)C2=O)c1 (stereo not drawn) | i | 91.8 | i | i | i | i | i
SMILES | GRK2 inh | ABHD5 PLIN5 PPI | NadD inh | SENP1 inh | Beta2AR agonist | ABHD5-PLIN5 conf | HNF4 counter
COc1ccc(Cl)cc1C(=O)n1cnc2ccccc21 | i | i | i | i | i | nt | nt
O=S(=O)(N=C1C=CC(=NS(=O)(=O)c2ccccc2)c2ccccc21)c1ccccc1 | nt | 33.1 | 33.4 | 60.0 | nt | 63.2 | 42.2
CCOC(=O)Cc1cc(-c2ccccc2)nc2ccc3ccccc3c12 | i | i | i | i | i | nt | nt
COc1cc(C)c2sc3ccccc3c(=O)c2c1NCCN(C)C | nt | 32 | i | i | nt | 27 | i
CCOC(=O)C(=NCC1CCCO1)NNc1ccccc1Cl (stereo not drawn) | i | i | i | i | i | nt | nt
CCN(CC(=O)Nc1c(F)cccc1F)C(=O)c1ccc2ccccc2n1 | i | i | i | i | i | nt | nt
COc1ccc(OC)c2sc(Cl)nc12 | i | 109 | i | i | i | i | i
O=c1[nH]c(/C=C/c2ccc([N+](=O)[O-])cc2)c([N+](=O)[O-])c(=O)[nH]1 | i | 49.8 | i | i | i | 84.6 | 79.2
Cc1ccc2c(c1)C(=O)C(=O)N2Cc1ccc(C(F)(F)F)cc1 | i | 41.6 | i | i | i | 35.6 | 39.7
COc1ccccc1-c1ncn(Cc2cccc(-c3ccccc3)c2)c1-c1ccco1 | nt | 25 | nt | i | nt | 22 | 37
O=c1[nH]c(/C=C\c2cccc(O)c2)nc(O)c1[N+](=O)[O-] | i | 51.6 | i | i | i | 52.1 | 42.9
CSc1nc(O)c(C(c2ccc(O)cc2)c2c(O)nc(SC)[nH]c2=O)c(=O)[nH]1 | i | 50.0 | i | i | i | 83.1 | 81.1
Cc1cc([N+](=O)[O-])c2ccccc2c1NS(=O)(=O)c1ccccc1 | nt | i | i | i | i | nt | nt
COc1ccc(OCc2n(CC(=O)OC3CC(C)CCC3C(C)C)c3ccccc3[n+]2C)cc1 (stereo not drawn) | i | 39.1 | i | i | i | i | i
CC(C)(C)NCC(=Cc1ccccc1)C(=O)c1ccccc1 | nt | 41.2 | i | i | i | 68.9 | 54.3
O=C1C(Cl)=C(N2CCOCC2)C(=O)N1c1ccccc1Cl | i | 29.5 | i | i | i | 59.5 | 85.3
CN(C(=O)c1cccc(NC(=O)Cc2ccc(NC(=O)C3CCCN(C(=O)c4ccccc4)C3)cc2)c1)C1CCCCC1 (stereo not drawn) | nt | i | i | i | i | nt | nt
CCOCc1c(C(=O)OCC(=O)Nc2ccccc2C(N)=O)oc2ccccc12 | i | i | i | i | i | nt | nt
COc1ccc(OCC(=O)N/N=C/c2cccn2-c2cccc(C(=O)O)c2)cc1 | nt | i | i | i | i | nt | nt
COCc1nnc(NC(=O)CCCOc2ccccc2)s1 | i | i | i | i | i | nt | nt
Cc1ccc(NC(=O)CSc2nnc(-c3ccco3)c(-c3ccco3)n2)cc1 | i | 27 | i | i | i | 94 | 65
COC(=O)COc1ccc(C2NC(=O)NC(c3ccccc3)=C2C(C)=O)cc1Br (stereo not drawn) | i | i | i | i | i | nt | nt
CCOCc1nnc(NC(=O)CS(=O)(=O)c2ccc(C)cc2)s1 | i | i | i | i | i | nt | nt
O=C1C(=O)c2c(C(=O)c3ccccc3)coc2-c2ccccc21 | i | 69 | i | i | i | 85 | 45

Source: PubChem (several laboratories)
